The source of these data is ChEMBL document CHEMBL1159065, “Conjugates of desferrioxamine B (DFOB) with derivatives of adamantane or with orally available chelators as potential agents for treating iron overload” (J Med Chem, 2010).

Series [1] can be described thus: Partition coefficient, log P by RP-HPLC. To be noted: octanol/water. The series is classed as physicochemical.
Series [2] in a line: Partition coefficient, log P by shake flask method. To be noted: octanol/water. The series is classed as physicochemical.
A short description of series [3]: Toxicity in MDCK cells by MTT method. It is filed as cell-based, Canis lupus familiaris. The settings on record: dog. The method, boiled down:
(§1)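 MTT proliferation assay giving IC50; MTT colour checked proportional to viable cell number by Trypan blue (SK-N-MC) or total cell protein (MDCK II). SK-N-MC grown as in earlier work; MDCK II cultured by standard procedures.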

Series [4] can be described thus: Toxicity in human SK-N-MC cells by MTT method. The series is classed as cell-based. The method, boiled down:
as §1
A general note: Formazan colour is commonly taken as a measure of viable cells.

Series [5] in a line: Solubility in water. The series is classed as physicochemical.
The subject of series [6] is SK-N-MC. Kind of series: Induction of [59Fe] mobilization in human SK-N-MC cells prelabeled with [59Fe]transferrin at 50 uM after 3 hrs relative to untreated control. It is filed as functional. In outline:
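Cells prelabeled with 59Fe-Tf (0.75 μM), 3 h, 37 °C; washed four times in ice-cold PBS, then exposed to chelator (50 μM) 3 h at 37 °C. Medium removed by Pasteur pipet; gamma counting of cell pellet and supernatant gives released 59Fe as % of cellular 59Fe. Mean ± SD, three experiments, triplicate determinations each.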

Series [7] concerns the target Serotransferrin (Homo sapiens) (UniProt P02787). Description: Inhibition of [59Fe] uptake from [59Fe]transferrin in human SK-N-MC cells assessed as at 50 uM after 3 hrs relative to untreated control; values are per cent of control.
The subject of series [8] is SK-N-MC. Description: Induction of [59Fe] mobilization in human SK-N-MC cells prelabeled with [59Fe]transferrin at 50 uM after 3 hrs relative to desferrioxamine B. The series is classed as functional. In outline: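 Cells were prelabeled with 59Fe-Tf (0.75 μM) for 3 h at 37 °C, washed four times with ice-cold PBS, then exposed to chelator (50 μM) for 3 h at 37 °C. Released 59Fe in the medium and cell-pellet 59Fe were counted by γ-counter. DFOB was run in parallel. Data are mean ± SD of three experiments, each with triplicate determinations.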

Series [9] has as its target Serotransferrin (Homo sapiens) (UniProt P02787). Kind of series: Inhibition of [59Fe] uptake from [59Fe]transferrin in human SK-N-MC cells at 50 uM after 3 hrs relative to relative to desferrioxamine B. It is filed as cell-based. The method, boiled down: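 SK-N-MC cells incubated with 59Fe-Tf (0.75 μM) plus chelator (50 μM), 3 h at 37 °C; washed four times in ice-cold PBS, then Pronase (1 mg/mL) 30 min at 4 °C. Pronase-insensitive pellet after centrifugation taken as internalized 59Fe, expressed as % of untreated control. Mean ± SD, three experiments, triplicate determinations each.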

≈ marks a conversion by molar mass, not a printed value. Calls of active or inactive are those of the source. No cut-off for these calls is given here.

Sequence of Serotransferrin (Homo sapiens) (P02787 whole entry): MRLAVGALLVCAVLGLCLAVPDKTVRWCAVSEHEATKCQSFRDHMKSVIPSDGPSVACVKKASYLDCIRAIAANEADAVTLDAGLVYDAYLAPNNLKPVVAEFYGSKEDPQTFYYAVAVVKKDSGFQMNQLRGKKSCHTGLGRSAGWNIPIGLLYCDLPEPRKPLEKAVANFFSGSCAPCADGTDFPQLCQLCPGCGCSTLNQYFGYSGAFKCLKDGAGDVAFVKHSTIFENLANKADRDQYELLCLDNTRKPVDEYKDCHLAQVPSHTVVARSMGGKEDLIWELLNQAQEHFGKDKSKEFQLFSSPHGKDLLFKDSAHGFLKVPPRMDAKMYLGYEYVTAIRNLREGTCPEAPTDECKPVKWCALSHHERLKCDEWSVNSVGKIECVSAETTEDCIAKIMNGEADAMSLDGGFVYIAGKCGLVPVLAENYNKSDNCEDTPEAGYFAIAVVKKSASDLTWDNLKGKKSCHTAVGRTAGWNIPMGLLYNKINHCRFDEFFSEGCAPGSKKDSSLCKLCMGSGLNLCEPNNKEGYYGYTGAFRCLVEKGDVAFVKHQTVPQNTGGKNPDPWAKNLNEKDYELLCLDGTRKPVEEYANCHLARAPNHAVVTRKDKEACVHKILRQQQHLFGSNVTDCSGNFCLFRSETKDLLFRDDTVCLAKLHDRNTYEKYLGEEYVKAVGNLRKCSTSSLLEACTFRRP

Broadly, the logP is a log measure of how a compound divides between an organic and an aqueous phase. Read a low logP as lower lipophilicity. Broadly, the IC50 is the concentration that inhibits the measured activity by half. A low value points to greater potency in that assay. Consider `CC(=O)N(O)CCCCCNC(=O)CCC(=O)N(O)CCCCCNC(=O)CCC(=O)N(O)CCCCCNC(=O)Cn1ccc(=O)c(O)c1C`, for which the figures for the lipophilicity (logP) in series [1] and in series [2] were -1.16 and -1.29, respectively. Also, the IC50 in [3] is more than 300 µM; in series [4], more than 200 µM.

What is called solubility is the dissolved amount per volume that the medium holds. Higher therefore signals much dissolved substance. One may read the residual activity as the signal under treatment as a percentage of the control signal. Consider `CC(=O)N(O)CCCCCNC(=O)CCC(=O)N(O)CCCCCNC(=O)CCC(=O)N(O)CCCCCN` [DEFEROXAMINE], for which the solubility in series [5] was determined as 400 mM (≈ 224 mg/mL). Also, the figures for the half-maximal inhibitory concentration (IC50) in series [3] and in [4] were 9.49 µM and 16 µM, respectively. Moreover, in the series with SK-N-MC [6], the Activity is given as 12%. Besides, the residual activity in series [7] was determined as 87%.

Turning to `CC(=O)N(O)CCCCCNC(=O)CCC(=O)N(O)CCCCCNC(=O)CCC(=O)N(O)CCCCCNC(=O)C12CC3CC(C)(CC(C)(C3)C1)C2`, the logP in series [1] came out at 1.95; in series [2], 2.92. The half-inhibitory concentration (IC50) in series [3] worked out at 163 µM; in series [4], 92.4 µM. Moreover, in the series with SK-N-MC [8], the “fold change (FC)” value amounted to 3. The inhibition entry in series [9] was “Active”. The residual activity in series [7] was 18%.

In turn, `c1ccc2c(c1)oc1ccccc12` [DIBENZOFURAN] returned a lipophilicity (logP) in series [2] of 4.04.

With `CC(=O)N(O)CCCCCNC(=O)CCC(=O)N(O)CCCCCNC(=O)CCC(=O)N(O)CCCCCNC(=O)COc1ccc(C)cc1`, the logP in [1] came out at 0.93; in [2], 1.68. Besides, the values for the IC50 in [3] and in series [4] were more than 150 µM and more than 200 µM, respectively. Further, the outcome in the series with SK-N-MC [6] was Active. The inhibition result in [9] was “Active”.

As to `CC(=O)N(O)CCCCCNC(=O)CCC(=O)N(O)CCCCCNC(=O)CCC(=O)N(O)CCCCCNC(=O)CC12CC3CC(CC(C3)C1)C2`, the logP in [1] amounted to 1.47; in [2], 2.21. Moreover, the 50% inhibitory concentration (IC50) in series [3] is 226 µM; in [4], 167 µM. For the same compound, the “fold change (FC)” value with SK-N-MC [8] was 2.8. In series [9], the inhibition entry is “Active”.

With `CC(=O)N(O)CCCCCNC(=O)CCC(=O)N(O)CCCCCNC(=O)CCC(=O)N(O)CCCCCNC(=O)C12CC3CC(CC(O)(C3)C1)C2`, the lipophilicity (logP) was -0.11 in series [1] and 0.29 in series [2]. In addition, the concentration for half-maximal inhibition (IC50) in [3] is more than 100 µM; in series [4], more than 200 µM. Besides, in the series on SK-N-MC [6], the outcome was inactive.

Turning to `CC(=O)N(O)CCCCCNC(=O)CCC(=O)N(O)CCCCCNC(=O)CCC(=O)N(O)CCCCCNC(=O)C12CC3CC(CC(C3)C1)C2`, the results for the lipophilicity (logP) in series [1] and in [2] were 1.29 and 2.11, respectively. Further, the figures for the IC50 in series [3] and in series [4] were 119 µM and 174 µM, respectively. The “fold change (FC)” value in the series with SK-N-MC [8] is 2.2. Moreover, the inhibition entry in [9] is “Active”.

`COC(=O)c1ccccc1C(=O)OC` [DIMETHYL PHTHALATE] showed a logP in series [2] of 1.61.

`CC(=O)N(O)CCCCCNC(=O)CCC(=O)N(O)CCCCCNC(=O)CCC(=O)N(O)CCCCCNC(=O)c1ccc(-n2nc(-c3ccccc3O)nc2-c2ccccc2O)cc1`: the values for the logP in series [1] and in series [2] were 3.02 and 2.17, respectively. Besides, the concentration for half-maximal inhibition (IC50) amounted to 23.4 µM in series [3] and 20.6 µM in [4]. Besides, the result with SK-N-MC [6] was Active. In addition, the inhibition entry in [9] was “Active”.

In [2], `Cc1c(O)c(=O)ccn1C` [DEFERIPRONE] showed a logP of -1.02. In addition, half-maximal inhibition in [4] (IC50) required 166 µM. Moreover, the outcome in the series on SK-N-MC [6] was inactive.

Turning to `O=C(O)c1ccc(-n2nc(-c3ccccc3O)nc2-c2ccccc2O)cc1` [DEFERASIROX], the logP in series [2] stood at 3.8. The compound further displayed a half-maximal inhibitory concentration (IC50) in series [4] of 20.5 µM. Further, the residual activity in series [7] is 39%.

As for `CN(C)C(=S)NN=C(c1ccccn1)c1ccccn1`, the residual activity in [7] was determined as 12%.

In series [2], `c1ccc2ccccc2c1` returned a logP of 3.32.
